PMC3184254 (Nature Chemical Biology, 2011)
Read-outs that look alike come from different tables or passages of the source.

Tests used:
[1] = target: SUV39H1 (Homo sapiens, UniProt O43463); test: BPS Bioscience assay, SUV39H1; assay type: biochemical
[2] = target: T1, SETD7 (Homo sapiens, UniProt Q8WTS6); test: SAHH-coupled assay, SETD7; assay type: biochemical
T1 sequence (Q8WTS6 1-366): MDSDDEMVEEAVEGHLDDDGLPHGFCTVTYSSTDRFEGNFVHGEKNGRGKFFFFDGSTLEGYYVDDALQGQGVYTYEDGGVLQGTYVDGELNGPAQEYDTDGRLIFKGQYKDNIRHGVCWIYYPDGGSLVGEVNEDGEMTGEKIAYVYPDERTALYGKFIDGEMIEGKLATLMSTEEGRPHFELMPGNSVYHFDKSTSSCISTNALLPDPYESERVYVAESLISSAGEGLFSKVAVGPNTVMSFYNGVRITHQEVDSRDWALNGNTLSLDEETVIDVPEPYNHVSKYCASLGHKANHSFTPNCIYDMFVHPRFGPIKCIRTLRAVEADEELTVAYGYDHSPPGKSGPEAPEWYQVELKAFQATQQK
Method in brief: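 A fluorescence-based coupled assay used S-adenosyl-L-homocysteine hydrolase to follow conversion of cofactor SAM to SAH by the methyltransferase. IC50 values are the average of at least two separate experiments.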

[3] = target: EZH2 (Homo sapiens, UniProt Q15910); test: BPS Bioscience assay, EZH2; assay type: biochemical
Sequence of EZH2 (Q15910 whole entry, species assumed): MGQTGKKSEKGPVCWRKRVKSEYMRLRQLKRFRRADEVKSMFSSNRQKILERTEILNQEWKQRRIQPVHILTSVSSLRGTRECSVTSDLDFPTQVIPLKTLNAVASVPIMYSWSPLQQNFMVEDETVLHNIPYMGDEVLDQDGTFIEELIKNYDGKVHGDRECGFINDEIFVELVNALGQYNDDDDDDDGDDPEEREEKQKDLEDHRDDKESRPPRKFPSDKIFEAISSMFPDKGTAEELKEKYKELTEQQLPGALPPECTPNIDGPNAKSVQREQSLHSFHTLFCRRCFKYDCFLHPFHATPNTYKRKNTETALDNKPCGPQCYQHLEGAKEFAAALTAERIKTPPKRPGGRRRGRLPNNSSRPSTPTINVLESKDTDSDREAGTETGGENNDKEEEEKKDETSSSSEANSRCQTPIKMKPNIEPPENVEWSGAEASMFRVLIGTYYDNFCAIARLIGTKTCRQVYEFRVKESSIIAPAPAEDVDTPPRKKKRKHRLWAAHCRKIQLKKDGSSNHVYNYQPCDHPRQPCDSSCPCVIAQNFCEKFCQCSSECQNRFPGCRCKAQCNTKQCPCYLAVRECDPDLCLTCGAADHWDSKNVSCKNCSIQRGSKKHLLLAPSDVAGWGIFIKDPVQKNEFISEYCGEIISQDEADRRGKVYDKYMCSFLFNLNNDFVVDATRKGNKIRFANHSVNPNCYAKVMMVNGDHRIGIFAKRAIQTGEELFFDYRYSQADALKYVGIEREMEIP
Sequence of EZH2 (O75530 whole entry partner, species assumed): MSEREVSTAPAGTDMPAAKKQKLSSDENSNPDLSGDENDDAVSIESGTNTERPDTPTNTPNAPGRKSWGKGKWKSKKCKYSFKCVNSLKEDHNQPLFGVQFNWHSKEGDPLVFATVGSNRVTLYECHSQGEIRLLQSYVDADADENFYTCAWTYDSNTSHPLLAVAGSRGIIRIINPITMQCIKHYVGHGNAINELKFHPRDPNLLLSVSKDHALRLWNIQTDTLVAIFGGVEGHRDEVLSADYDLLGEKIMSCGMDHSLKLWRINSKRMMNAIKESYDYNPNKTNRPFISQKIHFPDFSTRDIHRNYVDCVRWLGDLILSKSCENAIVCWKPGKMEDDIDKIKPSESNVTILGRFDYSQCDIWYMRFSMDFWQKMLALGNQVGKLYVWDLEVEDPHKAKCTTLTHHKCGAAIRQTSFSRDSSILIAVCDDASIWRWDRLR
Sequence of EZH2 (Q15022 whole entry partner, species assumed): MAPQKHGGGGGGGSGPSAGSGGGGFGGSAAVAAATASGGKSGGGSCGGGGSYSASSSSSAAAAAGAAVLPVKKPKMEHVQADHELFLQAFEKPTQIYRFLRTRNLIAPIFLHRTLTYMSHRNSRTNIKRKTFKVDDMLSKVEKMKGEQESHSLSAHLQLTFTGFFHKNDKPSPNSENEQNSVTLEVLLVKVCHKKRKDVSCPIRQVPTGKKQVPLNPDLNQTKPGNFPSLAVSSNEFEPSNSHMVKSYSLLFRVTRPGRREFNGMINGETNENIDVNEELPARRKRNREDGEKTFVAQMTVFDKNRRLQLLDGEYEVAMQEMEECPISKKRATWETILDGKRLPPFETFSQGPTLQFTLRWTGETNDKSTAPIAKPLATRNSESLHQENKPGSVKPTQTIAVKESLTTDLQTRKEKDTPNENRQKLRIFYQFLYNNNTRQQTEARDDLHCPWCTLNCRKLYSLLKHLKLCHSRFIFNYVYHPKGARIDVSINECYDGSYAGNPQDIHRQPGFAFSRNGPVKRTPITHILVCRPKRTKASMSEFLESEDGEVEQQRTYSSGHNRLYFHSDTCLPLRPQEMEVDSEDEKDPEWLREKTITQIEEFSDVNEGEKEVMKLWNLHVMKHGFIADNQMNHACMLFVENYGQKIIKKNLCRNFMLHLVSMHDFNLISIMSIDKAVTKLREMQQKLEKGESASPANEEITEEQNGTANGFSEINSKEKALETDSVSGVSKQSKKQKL
Sequence of EZH2 (Q09028 whole entry partner, species assumed): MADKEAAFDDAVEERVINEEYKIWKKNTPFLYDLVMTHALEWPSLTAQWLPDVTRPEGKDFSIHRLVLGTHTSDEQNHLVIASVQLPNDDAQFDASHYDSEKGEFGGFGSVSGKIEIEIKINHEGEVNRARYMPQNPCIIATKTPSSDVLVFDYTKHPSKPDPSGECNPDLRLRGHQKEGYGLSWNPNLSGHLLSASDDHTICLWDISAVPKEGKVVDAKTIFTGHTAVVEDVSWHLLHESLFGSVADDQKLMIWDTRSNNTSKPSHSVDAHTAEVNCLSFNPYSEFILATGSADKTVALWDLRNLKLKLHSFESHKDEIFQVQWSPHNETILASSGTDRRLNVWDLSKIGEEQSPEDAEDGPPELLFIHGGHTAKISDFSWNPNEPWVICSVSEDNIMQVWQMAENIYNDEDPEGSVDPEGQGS
Sequence of EZH2 (Q6ZN18 whole entry partner, species assumed): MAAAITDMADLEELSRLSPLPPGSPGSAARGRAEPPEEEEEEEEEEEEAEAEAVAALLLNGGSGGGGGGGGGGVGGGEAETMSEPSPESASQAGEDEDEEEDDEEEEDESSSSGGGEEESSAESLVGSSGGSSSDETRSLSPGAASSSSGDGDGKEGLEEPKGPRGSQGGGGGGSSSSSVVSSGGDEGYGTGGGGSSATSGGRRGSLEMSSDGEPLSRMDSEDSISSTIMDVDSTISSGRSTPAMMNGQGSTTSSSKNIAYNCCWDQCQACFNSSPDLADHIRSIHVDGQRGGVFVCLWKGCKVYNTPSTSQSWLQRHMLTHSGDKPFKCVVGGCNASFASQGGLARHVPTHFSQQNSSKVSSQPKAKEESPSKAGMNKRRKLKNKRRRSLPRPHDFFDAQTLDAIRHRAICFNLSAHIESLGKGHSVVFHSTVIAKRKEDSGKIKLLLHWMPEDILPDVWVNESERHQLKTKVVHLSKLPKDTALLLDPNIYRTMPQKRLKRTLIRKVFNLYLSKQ

[4] = target: JMJD2E (Homo sapiens, UniProt B2RXH2); test: Alphascreen assay, JMJD2E; assay type: biochemical
[5] = tested on: 26 out of 29 targets in the Ricerca Selectivity Panel; test: Ricerca Selectivity Panel; assay type: binding; details: at 1 μM
[6] = target: adrenergic α1A receptor (Rattus norvegicus, UniProt P43140); test: Ricerca Selectivity Panel, adrenergic α1A; assay type: binding
Sequence of adrenergic α1A receptor (P43140 whole entry): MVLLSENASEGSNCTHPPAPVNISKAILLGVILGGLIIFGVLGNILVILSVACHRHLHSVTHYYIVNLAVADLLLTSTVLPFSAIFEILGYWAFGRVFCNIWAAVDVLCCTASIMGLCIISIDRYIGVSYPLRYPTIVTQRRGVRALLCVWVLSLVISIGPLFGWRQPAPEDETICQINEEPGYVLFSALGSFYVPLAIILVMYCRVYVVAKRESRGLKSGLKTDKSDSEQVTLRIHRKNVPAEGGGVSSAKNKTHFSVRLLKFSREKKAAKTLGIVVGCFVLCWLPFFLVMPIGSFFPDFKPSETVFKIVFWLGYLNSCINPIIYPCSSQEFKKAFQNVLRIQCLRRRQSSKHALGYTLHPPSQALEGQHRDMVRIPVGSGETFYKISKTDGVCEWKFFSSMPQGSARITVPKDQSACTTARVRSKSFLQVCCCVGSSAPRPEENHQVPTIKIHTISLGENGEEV

[7] = target: adrenergic α1B receptor (Rattus norvegicus, UniProt P15823); test: Ricerca Selectivity Panel, adrenergic α1B; assay type: binding
Sequence of adrenergic α1B receptor (P15823 whole entry): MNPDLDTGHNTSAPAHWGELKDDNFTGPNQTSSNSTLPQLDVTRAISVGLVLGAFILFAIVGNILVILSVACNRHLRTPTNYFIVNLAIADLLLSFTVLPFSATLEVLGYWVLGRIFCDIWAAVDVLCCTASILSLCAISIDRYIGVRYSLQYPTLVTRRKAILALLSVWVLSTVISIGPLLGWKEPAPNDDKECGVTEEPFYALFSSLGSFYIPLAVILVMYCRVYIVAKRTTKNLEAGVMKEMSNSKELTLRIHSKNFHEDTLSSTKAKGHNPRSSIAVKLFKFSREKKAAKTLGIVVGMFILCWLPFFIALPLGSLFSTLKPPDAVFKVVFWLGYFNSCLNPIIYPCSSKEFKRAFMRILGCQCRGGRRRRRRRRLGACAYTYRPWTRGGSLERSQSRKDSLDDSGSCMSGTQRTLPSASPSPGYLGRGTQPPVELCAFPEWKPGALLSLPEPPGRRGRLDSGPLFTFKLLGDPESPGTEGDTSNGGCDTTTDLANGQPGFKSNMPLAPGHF

[8] = target: M1 (Homo sapiens, UniProt P11229); test: M1 functional assay; assay type: cell-based
Sequence of M1 (P11229 whole entry): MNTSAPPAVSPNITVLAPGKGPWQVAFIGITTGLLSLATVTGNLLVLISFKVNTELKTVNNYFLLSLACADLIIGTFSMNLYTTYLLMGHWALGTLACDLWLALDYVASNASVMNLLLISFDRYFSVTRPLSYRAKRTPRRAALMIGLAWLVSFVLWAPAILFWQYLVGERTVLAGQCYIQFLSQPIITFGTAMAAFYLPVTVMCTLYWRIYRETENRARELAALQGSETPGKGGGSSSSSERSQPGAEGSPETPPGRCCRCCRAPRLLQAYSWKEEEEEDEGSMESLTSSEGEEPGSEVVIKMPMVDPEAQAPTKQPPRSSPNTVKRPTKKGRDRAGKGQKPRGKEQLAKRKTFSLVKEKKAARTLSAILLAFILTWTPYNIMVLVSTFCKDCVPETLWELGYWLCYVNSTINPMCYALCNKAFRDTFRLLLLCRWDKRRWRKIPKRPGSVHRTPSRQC

[9] = target: M4 (Homo sapiens, UniProt P08173); test: M4 functional assay; assay type: cell-based
[10] = tested on: panel of 24 kinases; test: Kinase selectivity panel; assay type: biochemical; details: at 1 μM; 24 kinases
[11] = Stability in cell media with or without cells; assay type: in vitro ADME; details: with or without MCF7, U2OS or H1299 cells, two types of cell media, 65 h
[12] = tested on: H3K9me2 levels in PC3 cells; test: H3K9me2 in-cell western, PC3; assay type: cell-based; details: Homo sapiens, PC-3, read-out: IC50 for reduction of H3K9me2 levels
[13] = tested on: H3K9me2 levels in 22RV1 cells; test: H3K9me2 in-cell western, 22RV1; assay type: cell-based; details: Homo sapiens, 22Rv1, read-out: IC50 for reduction of H3K9me2 levels
[14] = tested on: H3K9me2 levels in breast, prostate, colon carcinomas and normal fibroblast cells; test: H3K9me2 in-cell western, tumor and normal cell lines; assay type: cell-based, human
[15] = tested on: MCF7 cells; test: Clonogenicity assay, MCF7; assay type: cell-based, human
[16] = tested on: histone marks in MDA-MB-231 cells; test: Quantitative MS analysis of histone modifications; assay type: cell-based, human; details: 1 μM for 48 h
Method in brief: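 MDA-MB-231 cells were treated at 1 µM for 48 h. Histones were acid-extracted, derivatized with propionic anhydride and digested with trypsin. Mock and treated samples carried D0 or D5 propionyl labels. Peptides were analysed by LC-MS/MS on an Orbitrap, with all data manually verified.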

[17] = tested on: H3K9me2 levels in MCF7 cells; test: H3K9me2 inhibition, MCF7; assay type: cell-based; details: Homo sapiens, MCF7, read-out: IC90 for H3K9me2 inhibition
[18] = tested on: H3K9me2 at genomic loci on chr3 and chrX in MCF7 cells; test: ChIP-chip with H3K9me2 antibody; assay type: cell-based, human; details: 320 nM for 14 d
[19] = tested on: DNA methylation on chr3 and chrX in MCF7 cells; test: DNA methylation microarray analysis, MCF7; assay type: cell-based, human; details: 14 d at 70 or 320 nM
[20] = tested on: J1 mES cells; test: SSEA1 pluripotency marker immunostaining, flow cytometry; assay type: cell-based, mouse; details: 100 nM
[21] = tested on: MAGEA2 and DUB1 genes in J1 mES cells; test: mRNA levels of G9a-regulated endogenous genes; assay type: cell-based, mouse; details: day 10; versus untreated or UNC0737-treated cells
[22] = assay results from BPS Bioscience

Sequence of SUV39H1 (O43463 whole entry, species assumed): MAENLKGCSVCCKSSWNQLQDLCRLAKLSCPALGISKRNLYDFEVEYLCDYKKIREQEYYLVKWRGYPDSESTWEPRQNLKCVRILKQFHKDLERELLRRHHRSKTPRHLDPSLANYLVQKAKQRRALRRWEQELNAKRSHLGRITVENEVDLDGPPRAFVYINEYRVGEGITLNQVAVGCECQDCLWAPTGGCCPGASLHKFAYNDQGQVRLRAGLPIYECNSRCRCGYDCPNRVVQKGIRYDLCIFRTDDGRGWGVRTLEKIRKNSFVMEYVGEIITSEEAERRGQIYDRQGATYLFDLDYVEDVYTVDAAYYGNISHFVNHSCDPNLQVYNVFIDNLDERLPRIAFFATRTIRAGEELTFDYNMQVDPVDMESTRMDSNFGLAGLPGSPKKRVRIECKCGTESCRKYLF

**Q.** For COc1cc2c(NC3CCN(C(C)C)CC3)nc(C3CCCCC3)nc2cc1OCCCN1CCCC1 [UNC0638], which IC50 [1] is on record?
**A.** > 10000 nM

**Q.** What about the IC50 [1, 22] of the same compound?
**A.** inactive

**Q.** What about the IC50 [2] of the same compound?
**A.** > 10000 nM

**Q.** What about the IC50 ([2]; SAHH-coupled assay) of the same compound?
**A.** inactive

**Q.** And the IC50 [3]?
**A.** > 10000 nM

**Q.** And the IC50 [3, 22]?
**A.** inactive

**Q.** And the IC50 [4]?
**A.** 4500 nM

**Q.** And the inhibition [5]?
**A.** < 30%

**Q.** What about the inhibition at 1 µM [6] of the same compound?
**A.** 90%

**Q.** And the inhibition at 1 µM [7]?
**A.** 69%

**Q.** What about the IC50 [8] of the same compound?
**A.** > 10000 nM

**Q.** And the IC50 [9]?
**A.** > 10000 nM

**Q.** And the inhibition [10]?
**A.** < 10%

**Q.** What about the “stability in cell media” value [11] of the same compound?
**A.** did not produce degradation products

**Q.** And the IC50 [12]?
**A.** 59 nM

**Q.** What about the IC50 [13] of the same compound?
**A.** 48 nM

**Q.** What about the IC50 ([14]; Homo sapiens, Fibroblast, read-out: potency in reducing H3K9me2 levels) of the same compound?
**A.** 48 to 238 nM

**Q.** What about the “reduction of H3K9me2 levels” value ([14]; at 250 nM, variety of cell lines) of the same compound?
**A.** 60–80%

**Q.** What about the clonogenicity [15] of the same compound?
**A.** marked concentration-dependent reduction of clonogenicity

**Q.** What about the “levels of H3K9me2 by quantitative MS” value [16] of the same compound?
**A.** considerably lower

**Q.** And the “levels of H3K9me3 by quantitative MS” value [16]?
**A.** remained constant

**Q.** What about the “levels of H3K14ac by quantitative MS” value [16] of the same compound?
**A.** doubled

**Q.** What about the IC90 [17] of the same compound?
**A.** 320 nM

**Q.** And the “genomic regions containing H3K9me2 on chr3 and chrX” value [18]?
**A.** significantly fewer genomic regions containing H3K9me2

**Q.** And the “total levels of DNA methylation on chr3 and chrX” value [19]?
**A.** not altered

**Q.** What about the “SSEA1+ cells” value [20] of the same compound?
**A.** 97%

**Q.** And the “expression of DUB1 and MAGEA2 genes” value [21]?
**A.** more highly expressed
